# Measurements reported in ChEMBL document CHEMBL1145010, “Stereoselective synthesis of beta-lactams with polyaromatic imines: entry to new and novel anticancer agents” (2003).
# Tests used:
# [1] = (§1) In Vitro cytotoxicity against human cancer cell line, MDA-213; type: functional, Cancer cell lines
# Outline: (§2)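 MTT cytotoxicity assay across a panel of nine human cancer cell lines, run in the institutional Pharmacology and Analytic Core Laboratory by a previously described protocol. Cisplatin and a diamide were included as reference controls. Activity above 20 μM/mL was regarded as not significant.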
# HL-60 = assay: In Vitro cytotoxicity against human cancer cell line, HL-60; type: functional; outline: as §2
# [2] = (§3) In Vitro cytotoxicity against human cancer cell line, SKOV; type: functional, Cancer cell lines; outline: as §2
# PC-3 = assay: In Vitro cytotoxicity against human cancer cell line, PC-3; type: functional; outline: as §2
# HT-29 = assay: In Vitro cytotoxicity against human cancer cell line, HT-29; type: functional; outline: as §2
# OVCAR = assay: In Vitro cytotoxicity against human cancer cell line, OVCAR; type: functional; outline: as §2
# K562 = assay: In Vitro cytotoxicity against human cancer cell line, K-562; type: functional; outline: as §2
# MCF7 = assay: In Vitro cytotoxicity against human cancer cell line, MCF-7; type: functional; outline: as §2
# [3] = (§4) In Vitro cytotoxicity against human cancer cell line, BRO; type: functional, Cancer cell lines; outline: as §2
# Cancer cell lines [4] = assay: as §1; type: functional; outline: as §2
# Cancer cell lines [5] = assay: as §3; type: functional; outline: as §2
# Cancer cell lines [6] = assay: as §4; type: functional; outline: as §2
molecule,measurement,setting,value
CN1CCN(C(=O)CCC(=O)Nc2cc3c4ccccc4ccc3c3ccccc23)CC1,Cytotoxicity,[1],12.23 µM
same,Cytotoxicity,HL-60,9.41 µM
same,Cytotoxicity,[2],11.05 µM
same,Cytotoxicity,PC-3,27.29 µM
same,Cytotoxicity,HT-29,16.7 µM
same,Cytotoxicity,OVCAR,18.11 µM
same,Cytotoxicity,K562,12.7 µM
same,Cytotoxicity,MCF7,40 µM
same,Cytotoxicity,[3],33.64 µM
CC(=O)OC1C(=O)N(c2cccc3cc4c(cc23)Cc2cc3ccccc3cc2-4)[C@H]1c1ccccc1 (stereo not given in full),Cytotoxicity,[1],>20 µM
same,Cytotoxicity,HL-60,>20 µM
same,Cytotoxicity,[2],>20 µM
same,Cytotoxicity,PC-3,>20 µM
same,Cytotoxicity,HT-29,>20 µM
same,Cytotoxicity,OVCAR,>20 µM
same,Cytotoxicity,K562,>20 µM
same,Cytotoxicity,MCF7,>20 µM
same,Cytotoxicity,[3],>20 µM
CC(=O)OC1C(=O)N(c2cccc3cc4ccccc4cc23)[C@@H]1c1ccccc1 (stereo not given in full),Cytotoxicity,[1],>20 µM
same,Cytotoxicity,HL-60,>20 µM
same,Cytotoxicity,[2],>20 µM
same,Cytotoxicity,PC-3,>20 µM
same,Cytotoxicity,HT-29,>20 µM
same,Cytotoxicity,OVCAR,>20 µM
same,Cytotoxicity,K562,>20 µM
same,Cytotoxicity,MCF7,>20 µM
same,Cytotoxicity,[3],>20 µM
CC(=O)OC1C(=O)N(c2cc3ccccc3c3ccccc23)[C@H]1c1ccccc1 (stereo not given in full),Cytotoxicity,[1],12.49 µM
same,Cytotoxicity,HL-60,5.21 µM
same,Cytotoxicity,[2],18 µM
same,Cytotoxicity,PC-3,9.3 µM
same,Cytotoxicity,HT-29,10.49 µM
same,Cytotoxicity,OVCAR,18 µM
same,Cytotoxicity,K562,4 µM
same,Cytotoxicity,MCF7,10.09 µM
same,Cytotoxicity,[3],10.48 µM
CC(=O)OC1C(=O)N(c2cc3c4ccccc4ccc3c3ccccc23)[C@H]1c1ccccc1 (stereo not given in full),Cytotoxicity,[1],11.98 µM
same,Cytotoxicity,HL-60,3.64 µM
same,Cytotoxicity,[2],6.88 µM
same,Cytotoxicity,PC-3,16.32 µM
same,Cytotoxicity,HT-29,5.66 µM
same,Cytotoxicity,OVCAR,4.17 µM
same,Cytotoxicity,K562,4.33 µM
same,Cytotoxicity,MCF7,9.81 µM
same,Cytotoxicity,[3],10.84 µM
O=C1c2ccccc2C(=O)N1C1C(=O)N(c2cc3c4ccccc4ccc3c3ccccc23)[C@H]1c1ccccc1 (stereo not given in full),Cytotoxicity,[1],>20 µM
same,Cytotoxicity,HL-60,>20 µM
same,Cytotoxicity,[2],>20 µM
same,Cytotoxicity,PC-3,>20 µM
same,Cytotoxicity,HT-29,>20 µM
same,Cytotoxicity,OVCAR,>20 µM
same,Cytotoxicity,K562,>20 µM
same,Cytotoxicity,MCF7,>20 µM
same,Cytotoxicity,[3],>20 µM
CC(=O)OC1C(=O)N(c2ccc3ccc4cccc5ccc2c3c45)[C@H]1c1ccccc1 (stereo not given in full),Cytotoxicity,[1],>20 µM
same,Cytotoxicity,HL-60,>20 µM
same,Cytotoxicity,[2],>20 µM
same,Cytotoxicity,PC-3,>20 µM
same,Cytotoxicity,HT-29,>20 µM
same,Cytotoxicity,OVCAR,>20 µM
same,Cytotoxicity,K562,>20 µM
same,Cytotoxicity,MCF7,>20 µM
same,Cytotoxicity,[3],>20 µM
CISPLATIN,Cytotoxicity,Cancer cell lines [4],12.3 µM
same,Cytotoxicity,HL-60,1.66 µM
same,Cytotoxicity,Cancer cell lines [5],5.99 µM
same,Cytotoxicity,PC-3,4.66 µM
same,Cytotoxicity,HT-29,17 µM
same,Cytotoxicity,OVCAR,3.99 µM
same,Cytotoxicity,K562,2.33 µM
same,Cytotoxicity,MCF7,10.1 µM
same,Cytotoxicity,Cancer cell lines [6],7.66 µM
O=C1C(Oc2ccccc2)[C@H](c2ccccc2)N1c1cc2c3ccccc3ccc2c2ccccc12 (stereo not given in full),Cytotoxicity,[1],>20 µM
same,Cytotoxicity,HL-60,>20 µM
same,Cytotoxicity,[2],>20 µM
same,Cytotoxicity,PC-3,>20 µM
same,Cytotoxicity,HT-29,>20 µM
same,Cytotoxicity,OVCAR,>20 µM
same,Cytotoxicity,K562,>20 µM
same,Cytotoxicity,MCF7,>20 µM
same,Cytotoxicity,[3],>20 µM
CC(=O)OC1C(=O)N(c2cccc3ccccc23)[C@@H]1c1ccccc1 (stereo not given in full),Cytotoxicity,[1],>20 µM
same,Cytotoxicity,HL-60,>20 µM
same,Cytotoxicity,[2],>20 µM
same,Cytotoxicity,PC-3,>20 µM
same,Cytotoxicity,HT-29,>20 µM
same,Cytotoxicity,OVCAR,>20 µM
same,Cytotoxicity,K562,>20 µM
same,Cytotoxicity,MCF7,>20 µM
same,Cytotoxicity,[3],>20 µM
O=C1C(Oc2ccccc2)[C@H](c2ccccc2)N1c1cc2ccccc2c2ccccc12 (stereo not given in full),Cytotoxicity,[1],>20 µM
same,Cytotoxicity,HL-60,>20 µM
same,Cytotoxicity,[2],>20 µM
same,Cytotoxicity,PC-3,>20 µM
same,Cytotoxicity,HT-29,>20 µM
same,Cytotoxicity,OVCAR,>20 µM
same,Cytotoxicity,K562,>20 µM
same,Cytotoxicity,MCF7,>20 µM
same,Cytotoxicity,[3],>20 µM
CC(=O)OC1C(=O)N(c2cc3c4ccccc4ccc3c3ccccc23)[C@H]1c1ccccn1 (stereo not given in full),Cytotoxicity,[1],14.46 µM
same,Cytotoxicity,HL-60,2.5 µM
same,Cytotoxicity,[2],9 µM
same,Cytotoxicity,HT-29,15.9 µM
same,Cytotoxicity,K562,2.5 µM
same,Cytotoxicity,MCF7,14.93 µM
same,Cytotoxicity,[3],11 µM
CC(=O)OC1C(=O)N(c2ccccc2)C1c1cc2c3ccccc3ccc2c2ccccc12 (stereo not given),Cytotoxicity,[1],>20 µM
same,Cytotoxicity,HL-60,>20 µM
same,Cytotoxicity,[2],>20 µM
same,Cytotoxicity,PC-3,>20 µM
same,Cytotoxicity,HT-29,>20 µM
same,Cytotoxicity,OVCAR,>20 µM
same,Cytotoxicity,K562,>20 µM
same,Cytotoxicity,MCF7,>20 µM
same,Cytotoxicity,[3],>20 µM
